Test results reported in ChEMBL document CHEMBL1221379, “Identification and hit-to-lead optimization of a novel class of CB1 antagonists” (Bioorg Med Chem Lett, 2010).
pIC50: −log10 of the molar value. ≈ marks a conversion by molar mass, not a printed value.

Experiments:
[1] = Aqueous solubility of the compound; assay type: physicochemical; settings: buffer
Summary of the method: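 Shake-flask method. 10 mM DMSO stock added to 0.05 M phosphate buffered saline pH 7.4, 2% DMSO final. Vortexed at 1500 rpm for 24 h at 21 °C, then vacuum-filtered. Filtrate assayed by HPLC with UV at 230 nm against a calibration from a 50 µM DMSO solution. Duplicate determinations, averaged.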

[2] = Metabolic stability in human liver microsome assessed as compound remaining after 0.5 hrs; assay type: ADME; settings: liver microsomes, read-out: Stability
Summary of the method: (§1)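 Human or mouse liver microsomes (300 nM cytochrome P450) in phosphate buffer pH 7.4 with 1 µM test compound and 1 mM NADPH. Incubated 30 min at 37 °C, stopped with acetonitrile, centrifuged, and analysed by LC/MS. Result given as % compound remaining at 0.5 h.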

[3] = Metabolic stability in mouse liver microsome assessed as compound remaining after 0.5 hrs; assay type: ADME; settings: liver microsomes, read-out: Stability; summary of the method: as §1
Cannabinoid receptor 1 = Cannabinoid receptor 1 (Homo sapiens, UniProt P21554); assay: Antagonist activity at human cannabinoid CB1 receptor expressed in CHO cells by luciferase reporter gene assay
Cannabinoid receptor 1, sequence (P21554 whole entry): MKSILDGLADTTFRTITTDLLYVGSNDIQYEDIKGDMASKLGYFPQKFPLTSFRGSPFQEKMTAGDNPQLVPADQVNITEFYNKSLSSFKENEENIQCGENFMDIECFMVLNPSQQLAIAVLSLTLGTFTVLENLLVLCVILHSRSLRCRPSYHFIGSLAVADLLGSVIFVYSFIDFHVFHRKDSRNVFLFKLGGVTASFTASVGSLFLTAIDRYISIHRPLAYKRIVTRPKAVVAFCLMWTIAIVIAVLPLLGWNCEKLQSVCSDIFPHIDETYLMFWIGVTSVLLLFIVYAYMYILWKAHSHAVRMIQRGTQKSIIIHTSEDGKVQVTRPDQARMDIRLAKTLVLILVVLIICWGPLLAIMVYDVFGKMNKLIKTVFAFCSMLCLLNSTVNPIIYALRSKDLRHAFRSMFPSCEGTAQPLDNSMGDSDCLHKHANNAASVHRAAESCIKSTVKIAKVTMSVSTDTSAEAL

Mus musculus [4] = assay: Inhibition of WIN-55212-2-induced hypothermia in sc dosed mouse assessed as change in rectal temperature administered 15 mins before WIN-55212-2 challenge measured after 60 mins; settings: 1 h
Mus musculus [5] = assay: Inhibition of WIN-55212-2-induced hypothermia in mouse assessed as change in rectal temperature at 1 umol/kg sc administered 15 mins before WIN-55212-2 challenge measured after 60 mins; set-up: scale not given: the % may be the effect or the level left
Mus musculus [6] = assay: Inhibition of WIN-55212-2-induced hypothermia in mouse assessed as change in rectal temperature at 3 umol/kg sc administered 15 mins before WIN-55212-2 challenge measured after 60 mins; set-up: scale not given: the % may be the effect or the level left
Mus musculus [7] = assay: Inhibition of WIN-55212-2-induced hypothermia in mouse assessed as change in rectal temperature at 10 umol/kg sc administered 15 mins before WIN-55212-2 challenge measured after 60 mins; set-up: scale not given: the % may be the effect or the level left
Mus musculus [8] = assay: Inhibition of WIN-55212-2-induced hypothermia in mouse assessed as change in rectal temperature at 30 umol/kg sc administered 15 mins before WIN-55212-2 challenge measured after 60 mins; set-up: scale not given: the % may be the effect or the level left
Mus musculus [9] = assay: Inhibition of WIN-55212-2-induced hypothermia in mouse assessed as change in rectal temperature at 0.1 umol/kg sc administered 15 mins before WIN-55212-2 challenge measured after 60 mins; set-up: scale not given: the % may be the effect or the level left
Mus musculus [10] = assay: Inhibition of WIN-55212-2-induced hypothermia in mouse assessed as change in rectal temperature at 0.3 umol/kg sc administered 15 mins before WIN-55212-2 challenge measured after 60 mins; set-up: scale not given: the % may be the effect or the level left
Mus musculus [11] = assay: Inhibition of WIN-55212-2-induced hypothermia in mouse assessed as change in rectal temperature at 0.01 umol/kg sc administered 15 mins before WIN-55212-2 challenge measured after 60 mins; set-up: scale not given: the % may be the effect or the level left
[12] = AUC (0 to 7.5 hrs) in Wistar rat at 5 mg/kg, po; assay type: ADME, organism-based; set-up: time < 7.5 hr, dose 5 mg/kg, route oral; settings: plasma
Summary of the method: (§2)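 Male Wistar rats dosed 5 mpk po in 0.5% gelatin in 5% mannitol (aq), or 1 mpk iv in 20% N,N-dimethylacetamide in saline. AUC po taken over 0–7.5 h; clearance and half-life from iv dosing; oral bioavailability and Vss from po/iv pharmacokinetic parameters.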

[13] = Oral bioavailability in Wistar rat at 5 mg/kg; assay type: ADME, organism-based; settings: in vivo; summary of the method: as §2
[14] = Clearance in Wistar rat at 1 mg/kg, iv; assay type: ADME, organism-based; set-up: dose 1 mg/kg, route intravenous; settings: in vivo; summary of the method: as §2
[15] = Volume of distribution at steady state in Wistar rat at 5 mg/kg, po and 1 mg/kg, iv; assay type: ADME, organism-based; settings: in vivo, read-out: Vdss; summary of the method: as §2
[16] = Half life in Wistar rat at 1 mg/kg, iv; assay type: ADME, organism-based; set-up: dose 1 mg/kg, route intravenous; settings: in vivo; summary of the method: as §2
Mus musculus [17] = assay: Inhibition of WIN-55212-2-induced hypothermia in mouse assessed as change in rectal temperature at 100 umol/kg sc administered 15 mins before WIN-55212-2 challenge measured after 60 mins; set-up: scale not given: the % may be the effect or the level left

Row | SMILES | solubility [1] | remaining at 0.5 h [2] | remaining at 0.5 h [3] | pIC50 (Cannabinoid receptor 1) | other results
1 | COc1cc(F)ccc1-c1cccc(Cc2cn(C)c3ccc(NC(=O)C(C)(C)CO)cc23)n1 | 2 µg/mL (≈ 4.33 µM) | 47% | 5% | 7.57 | 
2 | COc1cc(F)ccc1-c1cccc(Cn2ccc3ccc(NC(=O)C(C)(C)C)cc32)c1 | < 1 µg/mL | 51% | 58% | 7.24 | 
3 | CC(C)(C)C(=O)Nc1ccc2ncn(Cc3cccc(-c4cccc5c4OCO5)c3)c2c1 |  | 35% | 2% | 7.19 | 
4 | CC(C)(C)C(=O)Nc1ccc2ccn(Cc3cccc(-c4cccc5c4OCO5)c3)c2c1 | < 1 µg/mL | 72% | 65% | 7.29 | 
5 | COc1cc(F)ccc1-c1cccc(Cn2ccc3ccc(NC(=O)CC(C)(C)O)cc32)n1 | 17.9 µg/mL (≈ 40 µM) | 35% | 44% | 7.64 | 
6 | Cc1c(C(=O)NN2CCCCC2)nn(-c2ccc(Cl)cc2Cl)c1-c1ccc(Cl)cc1 [RIMONABANT] |  |  |  |  | ED50 (Mus musculus [4]): 0.8 µmol/kg; Activity (Mus musculus [5]): 60.2%; Activity (Mus musculus [6]): 116.7%; Activity (Mus musculus [7]): 113.4%; Activity (Mus musculus [8]): 100.4%; Activity (Mus musculus [9]): 13.8%; Activity (Mus musculus [10]): 14.7%; Activity (Mus musculus [11]): -0.2%
7 | Cn1cc(Cc2cccc(-c3cccc4c3OCO4)n2)c2cc(NC(=O)C(C)(C)CO)ccc21 | < 1 µg/mL | 56% | 16% | 8.15 | 
8 | COc1cc(F)ccc1-c1cccc(Cn2ccc3ccc(NC(=O)C(C)(C)CO)cc32)n1 | 11.7 µg/mL (≈ 26.1 µM) | 45% | 54% | 7.35 | 
9 | Cn1cc(Cc2cccc(-c3cccc4c3OCO4)n2)c2cc(NC(=O)CC(C)(C)O)ccc21 | 14.9 µg/mL (≈ 32.6 µM) | 56% | 36% | 8.30 | AUC(0-t) at 7.5 h [12]: 1.29 µg·h/mL; bioavailability [13]: 37%; clearance [14]: 1.14 L/h/kg; Vd [15]: 1.2 L/kg; half-life [16]: 1 h; ED50 (Mus musculus [4]): 30 µmol/kg; Activity (Mus musculus [8]): 46.8%; Activity (Mus musculus [17]): 92.5%
10 | CC(C)(O)CC(=O)Nc1ccc2ccn(Cc3cccc(-c4cccc5c4OCO5)n3)c2c1 | < 1 µg/mL | 51% | 53% | 8.52 | 
11 | COc1cc(F)ccc1-c1cccc(Cn2cnc3ccc(NC(=O)C(C)(C)C)cc32)c1 |  |  |  | 6.57 | 
12 | COc1ccccc1-c1cccc(Cn2cnc3ccc(C(=O)NCc4cccc(F)c4)cc32)c1 |  | 2% | 0% | 6.98 | 
13 | CC(C)(CO)C(=O)Nc1ccc2ccn(Cc3cccc(-c4cccc5c4OCO5)n3)c2c1 | 3.2 µg/mL (≈ 7.22 µM) | 62% | 52% | 8.15 | 
14 | COc1cc(F)ccc1-c1cccc(Cc2cn(C)c3ccc(NC(=O)C(C)(C)C)cc23)c1 | < 1 µg/mL | 70% | 72% | 7.35 | 
15 | Cn1cc(Cc2cccc(-c3cccc4c3OCO4)c2)c2cc(NC(=O)C(C)(C)C)ccc21 | < 1 µg/mL | 52% | 29% | 7.43 | 
16 | COc1cc(F)ccc1-c1cccc(Cn2cnc3ccc(NC(=O)C(C)(C)C)cc32)n1 |  | 14% | 1% | 7.14 | 
17 | CC(C)(C)C(=O)Nc1ccc2ncn(Cc3cccc(-c4cccc5c4OCO5)n3)c2c1 |  | 28% | 17% | 7.68 | 
18 | COc1cc(F)ccc1-c1cccc(Cc2cn(C)c3ccc(NC(=O)CC(C)(C)O)cc23)n1 | 10.6 µg/mL (≈ 23 µM) | 41% | 14% | 7.72 | 
